This note sets out measurements from ChEMBL document CHEMBL1131320, “Role of the C(6)-hydroxy group in bicyclomycin: synthesis, structure, and chemical, biochemical, and biological properties” (1998).

For test [1], the system named is Escherichia coli. Kind of test: The compound was tested for the concentration to inhibit 50% of transcription termination activity in Escherichia coli-rho and is expressed in I50. Format: functional. The procedure, abridged: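 Rho-dependent transcription termination following Platt and co-workers, at pH 7.9 with [α-³²P]UTP and rho purified from E. coli AR120/p39-AS. I50 is the average 50% inhibition concentration from duplicate tests.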

Test [2] has as its system Escherichia coli. Kind of test: The compound was tested for minimum inhibitory concentration (MIC) against Escherichia coli W3350 cells. Format: functional. The procedure, abridged: (§1)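 Filter-disk assay; MIC taken as the average minimum inhibitory concentration from duplicate tests.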
Test [3] concerns Escherichia coli. Kind of test: The compound was tested for the % inhibition of transcription termination (TT) activity in Escherichia coli-rho at 100 uM. Format: functional. The procedure, abridged:
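Rho-dependent transcription termination (Platt method), at pH 7.9 with [α-³²P]UTP label and purified E. coli rho. Percent termination is read at 100 µM.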

The target of test [4] is Transcription termination factor rho (Escherichia coli) (UniProt P0AG30). Kind of test: The compound was tested for the % inhibition of rho poly(C)-stimulated ATPase activity at 400 uM.
Sequence of Transcription termination factor rho (Escherichia coli) (P0AG30 whole entry, looked up): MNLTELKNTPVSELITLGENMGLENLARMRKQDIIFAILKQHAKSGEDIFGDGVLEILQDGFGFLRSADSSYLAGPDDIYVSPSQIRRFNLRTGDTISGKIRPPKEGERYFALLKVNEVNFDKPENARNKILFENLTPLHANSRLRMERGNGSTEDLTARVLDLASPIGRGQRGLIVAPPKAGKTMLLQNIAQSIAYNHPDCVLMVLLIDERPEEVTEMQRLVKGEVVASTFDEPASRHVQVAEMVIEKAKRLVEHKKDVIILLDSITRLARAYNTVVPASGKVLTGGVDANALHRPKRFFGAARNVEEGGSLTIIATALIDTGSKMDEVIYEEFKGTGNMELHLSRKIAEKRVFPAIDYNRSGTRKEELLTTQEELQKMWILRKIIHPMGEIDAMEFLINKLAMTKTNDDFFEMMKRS
The target is the same in test [5]. Briefly: The compound was tested for the concentration to inhibit 50% of ATPase activity.
For test [6], the system named is Escherichia coli. Briefly: The compound was tested for minimum inhibitory concentration (MIC) against Escherichia coli W3350 cells. Format: functional. In a few lines: as §1
Test [7] relates to Escherichia coli. Briefly: The compound was tested for the % inhibition of rho poly(C)-stimulated ATPase activity at 400 uM. Format: functional. In a few lines: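 Poly(C)-dependent ATPase of purified E. coli rho (AR120/p39-AS overexpression, Lowry-quantified), run at pH 7.9 with [γ-³²P]ATP. Percent inhibition is read at 400 µM alongside a concurrently run parent-antibiotic reference.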

Values after ≈ are worked out from the molar mass of the structure shown.

Usually MIC stands for the lowest concentration found to suppress growth. Usually inhibition stands for the drop in the measured response relative to a control, in per cent. A lower inhibition goes with a weak effect. Consider `C=C1CCOC2([C@@H](O)[C@@](C)(O)CO)NC(=O)[C@@]1(N(C)OC)NC2=O`, for which the I50 in the test with Escherichia coli [1] is greater than 100 µM; in test [5] it was greater than 400. For the same compound, the MIC in the test on Escherichia coli [2] (read-out: MIC) is greater than 32 µg/mL. The compound also came in with an inhibition at 100 µM with Escherichia coli [3] of 0%. Moreover, the inhibition in test [4] was found to be 7%.

As for `C=C1CCOC2([C@@H](O)[C@@](C)(O)CO)NC(=O)[C@@]1(NC)NC2=O`, the I50 in the test on Escherichia coli [1] was greater than 100 µM; in test [5], greater than 400. Moreover, the MIC with Escherichia coli [2] (read-out: MIC) was greater than 32 µg/mL. In the test on Escherichia coli [3], this compound gave an inhibition at 100 µM of 2%. This compound also gave an inhibition in test [4] of 3%.

As for `C=C1CCOC2([C@@H](O)[C@@](C)(O)CO)NC(=O)[C@@]1(NO)NC2=O`, the I50 was greater than 100 µM in the test on Escherichia coli [1] and greater than 400 in test [5]. Besides, the MIC in the test on Escherichia coli [2] (read-out: MIC) is greater than 32 µg/mL. The same compound displayed an inhibition at 100 µM in the test with Escherichia coli [3] of 22%. This compound displayed an inhibition in test [4] of 45%.

Consider `C=C1CCOC2([C@@H](O)[C@@](C)(O)CO)NC(=O)[C@@]1(N(C)O)NC2=O`, for which the I50 in the test on Escherichia coli [1] was greater than 100 µM; in test [5] it was greater than 400. Further, the MIC with Escherichia coli [2] (read-out: MIC) is greater than 32 µg/mL. Also, the inhibition at 100 µM in the test on Escherichia coli [3] stood at 0%. The inhibition in test [4] stood at 16%.

For the compound `C=C1CCOC2([C@@H](O)[C@@](C)(O)CO)NC(=O)[C@@]1(N(C)C)NC2=O`, the I50 is greater than 100 µM in the test with Escherichia coli [1] and greater than 400 in test [5]. Further, the MIC with Escherichia coli [6] is greater than 32 µg/mL. In addition, the inhibition at 100 µM in the test on Escherichia coli [3] was 1%. Besides, the inhibition in test [4] was 1%.

On to `C=C1CCOC2([C@@H](O)[C@@](C)(O)CO)NC(=O)[C@@]1(NC(C)=O)NC2=O`, for which the I50 is greater than 100 µM with Escherichia coli [1] and greater than 400 in test [5]. Moreover, the MIC in the test on Escherichia coli [2] (read-out: MIC) was greater than 32 µg/mL. In the test with Escherichia coli [3], this compound displayed an inhibition at 100 µM of 1%. The same compound displayed an inhibition in test [4] of 15%.

As for `C=C1CCOC2([C@@H](O)[C@@](C)(O)CO)NC(=O)[C@@]1(S)NC2=O`, the I50 with Escherichia coli [1] was greater than 100 µM; in test [5], greater than 400. Besides, the MIC in the test with Escherichia coli [2] (read-out: MIC) was greater than 32 µg/mL. This compound had an inhibition at 100 µM with Escherichia coli [3] of 8%. For the same compound, in test [4], the inhibition stood at 28%.

Consider `C=C1CCOC2([C@@H](O)[C@@](C)(O)CO)NC(=O)[C@@]1(N)NC2=O`, for which the I50 is greater than 100 µM in the test on Escherichia coli [1] and greater than 400 in test [5]. The MIC against Escherichia coli [6] was greater than 32 µg/mL. The compound further returned an inhibition at 100 µM in the test on Escherichia coli [3] of 5%. 400 µM produced 17% inhibition in the test with Escherichia coli [7].

Consider `C=C1CCOC2([C@@H](O)[C@@](C)(O)CO)NC(=O)[C@@]1(O)NC2=O`, for which, in the test with Escherichia coli [1], the I50 is 5 µM. The compound also showed an MIC in the test with Escherichia coli [2] of 250 µg/mL (≈ 827 µM). In addition, in the test on Escherichia coli [3], the inhibition at 100 µM came to 100%.

As to `C=C1CCOC2([C@@H](O)[C@@](C)(O)CO)NC(=O)[C@@]1(NOC)NC2=O`, the I50 is greater than 100 µM in the test on Escherichia coli [1] and greater than 400 in test [5]. Also, the MIC with Escherichia coli [2] (read-out: MIC) was greater than 32 µg/mL. In the test on Escherichia coli [3], this compound returned an inhibition at 100 µM of 0%. This compound showed an inhibition in test [4] of 13%.
